Results reported in ChEMBL document CHEMBL1125642, “Fluorocarbocyclic nucleosides: synthesis and antiviral activity of 2'- and 6'-fluorocarbocyclic 2'-deoxy guanosines” (1991).
≈ marks a conversion by molar mass, not a printed value.

Columns and labels:
Human alphaherpesvirus 2 [1] = test: Concentration required to inhibit HSV-2 strain 186 cytopathic effect by 50% was measured by plaque reduction assay; format: functional; conditions: for IC50: Human alphaherpesvirus 2, read-out: ID50 (the source's name)
In short: (§1)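 Plaque reduction in confluent Vero monolayers infected with 30-40 PFU of HSV-1 KOS or HSV-2 186, with 1 h adsorption at 37 °C. Cells were then overlaid with maintenance medium containing 0.75% carboxymethylcellulose and a range of compound concentrations. After 2 days at 37 °C, cells were fixed and stained and plaques counted. ID50 is the concentration giving 50% plaque reduction.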

Human alphaherpesvirus 1 [2] = test: Concentration required to inhibit HSV-1 strain KOS cytopathic effect by 50% was measured by plaque reduction assay; format: functional; conditions: for IC50: Human alphaherpesvirus 1, read-out: ID50 (the source's name); in short: as §1
Vero = test: Cytotoxicity was evaluated by measuring the dose affecting 50% of mock-infected Vero monolayers; format: functional; conditions: Chlorocebus sabaeus, read-out: ID50 (the source's name)
In short: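 Mock-infected confluent Vero monolayers were incubated with compound for 48 h at 37 °C and examined microscopically. Gross changes in staining, cell number or morphology were scored. The value is the dose affecting 50% of the monolayer.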

Human alphaherpesvirus 2 [3] = test: In vivo efficacy of compound against HSV-2 strain A133 in the mouse system model was measured at 6.25 dose(mg/kg), activity expressed as Survivors counted on day 21; […]; format: functional
In short: (§2)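 Female albino mice (15-18 g) were challenged ip with 0.2 mL virus suspension at (5-15) × LD50. Starting 1 h later, they were dosed sc (0.2 mL, saline) twice daily for 4 days. Doses were the maximum tolerated dose and serial dilutions of it. Groups had 5-10 mice. Survivors were counted on day 21, and ED50 (mg/kg per dose) came from logit transformation (Litchfield–Wilcoxon).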

Human alphaherpesvirus 2 [4] = test: In vivo efficacy of compound against HSV-2 strain A133 in the mouse system model was measured at 0.025 dose(mg/kg), activity expressed as Survivors counted on day 21; 0/10; format: functional; in short: as §2
Human alphaherpesvirus 1 [5] = test: In vivo efficacy of compound against HSV-1 strain A133 in the mouse system model was measured at 3.1 dose(mg/kg), activity expressed as Survivors counted on day 21; 10/10; format: functional; in short: as §2
Human alphaherpesvirus 1 [6] = test: In vivo efficacy of compound against HSV-1 strain A133 in the mouse system model was measured at 0.012 dose(mg/kg), activity expressed as Survivors counted on day 21; 1/10; format: functional; in short: as §2
Human alphaherpesvirus 1 [7] = test: In vivo efficacy of compound against HSV-1 strain A133 in the mouse system model was measured at 0.05 dose(mg/kg), activity expressed as Survivors counted on day 21; 1/10; format: functional; in short: as §2
Human alphaherpesvirus 1 [8] = test: In vivo efficacy of compound against HSV-1 strain A133 in the mouse system model was measured at 0.2 dose(mg/kg), activity expressed as Survivors counted on day 21; 4/10; format: functional; in short: as §2
Human alphaherpesvirus 1 [9] = test: In vivo efficacy of compound against HSV-1 strain A133 in the mouse system model was measured at 0.8 dose(mg/kg), activity expressed as Survivors counted on day 21; 10/10; format: functional; in short: as §2
Human alphaherpesvirus 1 [10] = test: Compound was measured for the inhibition of HSV-1 strain A133 in the mouse system model at 0.2 dose(mg/kg); format: functional; in short: as §2
Human alphaherpesvirus 2 [11] = test: Compound was measured for the inhibition of HSV-2 strain A133 in the mouse system model at 0.7 dose(mg/kg); format: functional; in short: as §2
Human alphaherpesvirus 2 [12] = test: In vivo efficacy of compound against HSV-2 strain CT in the mouse system model was measured at 0.1 dose(mg/kg), activity expressed as Survivors counted on day 21; 2/10
Human alphaherpesvirus 2 [13] = test: In vivo efficacy of compound against HSV-2 strain CT in the mouse system model was measured at 0.7 dose(mg/kg), activity expressed as Survivors counted on day 21; 2/10
Human alphaherpesvirus 2 [14] = test: In vivo efficacy of compound against HSV-2 strain CT in the mouse system model was measured at 1.6 dose(mg/kg), activity expressed as Survivors counted on day 21; 7/10
Human alphaherpesvirus 2 [15] = test: In vivo efficacy of compound against HSV-2 strain A133 in the mouse system model was measured at 6.25 dose(mg/kg), activity expressed as Survivors counted on day 21; 5/5; format: functional; in short: as §2
Human alphaherpesvirus 2 [16] = test: In vivo efficacy of compound against HSV-2 strain A133 in the mouse system model was measured at 0.8 dose(mg/kg), activity expressed as Survivors counted on day 21; 2/5; format: functional; in short: as §2
Human alphaherpesvirus 2 [17] = test: Compound was measured for the inhibition of HSV-2 strain A133 in the mouse system model at 3.1 dose(mg/kg); format: functional; in short: as §2
Human alphaherpesvirus 2 [18] = test: In vivo efficacy of compound against HSV-1 strain A133 in the mouse system model was measured at 1.6 dose(mg/kg), activity expressed as Survivors counted on day 21; 4/5; format: functional; in short: as §2
Human alphaherpesvirus 2 [19] = test: In vivo efficacy of compound against HSV-2 strain A133 in the mouse system model was measured at 0.4 dose(mg/kg), activity expressed as Survivors counted on day 21; 0/5; format: functional; in short: as §2
Human alphaherpesvirus 2 [20] = test: In vivo efficacy of compound against HSV-2 strain A133 in the mouse system model was measured at 3.1 dose(mg/kg), activity expressed as Survivors counted on day 21; 4/5; format: functional; in short: as §2
Human alphaherpesvirus 1 [21] = test: In vivo efficacy of compound against HSV-1 strain A133 in the mouse system model was measured at 1.6 dose(mg/kg), activity expressed as Survivors counted on day 21; 2/5; format: functional; in short: as §2
Human alphaherpesvirus 1 [22] = test: In vivo efficacy of compound against HSV-1 strain A133 in the mouse system model was measured at 3.1 dose(mg/kg), activity expressed as Survivors counted on day 21; 4/5; format: functional; in short: as §2
Human alphaherpesvirus 1 [23] = test: In vivo efficacy of compound against HSV-1 strain A133 in the mouse system model was measured at 0.1 dose(mg/kg), activity expressed as Survivors counted on day 21; 0/5; format: functional; in short: as §2
Human alphaherpesvirus 1 [24] = test: In vivo efficacy of compound against HSV-1 strain A133 in the mouse system model was measured at 0.4 dose(mg/kg), activity expressed as Survivors counted on day 21; 2/5; format: functional; in short: as §2
Human alphaherpesvirus 1 [25] = test: Compound was measured for the inhibition of HSV-1 strain A133 in the mouse system model at 1.6 dose(mg/kg); format: functional; in short: as §2
Human alphaherpesvirus 2 [26] = test: In vivo efficacy of compound against HSV-2 strain A133 in the mouse system model was measured at 50 dose(mg/kg), activity expressed as Survivors counted on day 21; 1/5; format: functional; in short: as §2
Human alphaherpesvirus 2 [27] = test: In vivo efficacy of compound against HSV-2 strain A133 in the mouse system model was measured at 6.25 dose(mg/kg), activity expressed as Survivors counted on day 21; format: functional; in short: as §2
Human alphaherpesvirus 2 [28] = test: Compound was measured for the inhibition of HSV-2 strain A133 in the mouse system model at 25 dose(mg/kg); format: functional; in short: as §2
Human alphaherpesvirus 1 [29] = test: In vivo efficacy of compound against HSV-1 strain A133 in the mouse system model was measured at 25 dose(mg/kg), activity expressed as Survivors counted on day 21; 2/5; format: functional; in short: as §2
Human alphaherpesvirus 1 [30] = test: In vivo efficacy of compound against HSV-1 strain A133 in the mouse system model was measured at 6.25 dose(mg/kg), activity expressed as Survivors counted on day 21; 0/10; format: functional; in short: as §2
Human alphaherpesvirus 1 [31] = test: In vivo efficacy of compound against HSV-1 strain A133 in the mouse system model was measured at 100 dose(mg/kg), activity expressed as Survivors counted on day 21; 3/5; format: functional; in short: as §2
Human alphaherpesvirus 1 [32] = test: In vivo efficacy of compound against HSV-1 strain A133 in the mouse system model was measured at 100 dose(mg/kg), activity expressed as Survivors counted on day 21; 8/10; format: functional; in short: as §2
Human alphaherpesvirus 1 [33] = test: In vivo efficacy of compound against HSV-1 strain A133 in the mouse system model was measured at 25 dose(mg/kg), activity expressed as Survivors counted on day 21; 1/10; format: functional; in short: as §2
Human alphaherpesvirus 1 [34] = test: Compound was measured for the inhibition of HSV-1 strain A133 in the mouse system model at 25 dose(mg/kg); format: functional; in short: as §2
Human alphaherpesvirus 1 [35] = test: In vivo efficacy of compound against HSV-1 strain A133 in the mouse system model was measured at 6.25 dose(mg/kg), activity expressed as Survivors counted on day 21; 0/5; format: functional; in short: as §2
Human alphaherpesvirus 2 [36] = test: In vivo efficacy of compound against HSV-2 strain CT in the mouse system model was measured at 100dose(mg/kg), activity expressed as Survivors counted on day 21; 2/5
Human alphaherpesvirus 2 [37] = test: In vivo efficacy of compound against HSV-2 strain CT in the mouse system model was measured at 25 dose(mg/kg), activity expressed as Survivors counted on day 21; 3/5
Human alphaherpesvirus 2 [38] = test: In vivo efficacy of compound against HSV-2 strain CT in the mouse system model was measured at 25 dose(mg/kg), activity expressed as Survivors counted on day 21; 2/10
Human alphaherpesvirus 2 [39] = test: In vivo efficacy of compound against HSV-2 strain CT in the mouse system model was measured at 100 dose(mg/kg), activity expressed as Survivors counted on day 21; 7/10

Nc1nc2c(ncn2[C@@H]2C[C@H](CO)[C@@H](O)[C@H]2F)c(=O)[nH]1
IC50 (Human alphaherpesvirus 2 [1]): 70 µg/mL (≈ 247 µM) | IC50 (Human alphaherpesvirus 1 [2]): 2.35 µg/mL (≈ 8.3 µM) | IC50 (Vero): > 300 µg/mL

Nc1nc2c(ncn2[C@@H]2C[C@H](CO)[C@@H](O)[C@@H]2F)c(=O)[nH]1
Survivors (Human alphaherpesvirus 2 [3]): 9 | IC50 (Human alphaherpesvirus 2 [1]): 0.05 µg/mL (≈ 0.177 µM) | Survivors (Human alphaherpesvirus 2 [4]): 0 | Survivors (Human alphaherpesvirus 1 [5]): 10 | IC50 (Human alphaherpesvirus 1 [2]): 0.006 µg/mL (≈ 0.0212 µM) | Survivors (Human alphaherpesvirus 1 [6]): 1 | Survivors (Human alphaherpesvirus 1 [7]): 1 | Survivors (Human alphaherpesvirus 1 [8]): 4 | Survivors (Human alphaherpesvirus 1 [9]): 10 | ED50 (Human alphaherpesvirus 1 [10]): 0.2 mg/kg | IC50 (Vero): > 300 µg/mL | ED50 (Human alphaherpesvirus 2 [11]): 0.8 mg/kg | Survivors (Human alphaherpesvirus 2 [12]): 2 | Survivors (Human alphaherpesvirus 2 [13]): 2 | Survivors (Human alphaherpesvirus 2 [14]): 7

Nc1nc(O)c2ncn([C@@H]3C[C@H](CO)[C@@H](O)C3)c2n1
IC50 (Human alphaherpesvirus 2 [1]): 0.44 µg/mL (≈ 1.66 µM) | IC50 (Human alphaherpesvirus 1 [2]): 0.06 µg/mL (≈ 0.226 µM) | IC50 (Vero): 300 µg/mL (≈ 1130 µM)

Nc1nc(O)c2ncn(C3CC(O)C(CO)C3F)c2n1 (single isomer, unassigned; (+))
Survivors (Human alphaherpesvirus 2 [15]): 5 | Survivors (Human alphaherpesvirus 2 [16]): 2 | ED50 (Human alphaherpesvirus 2 [17]): 1.1 mg/kg | ID50 (Human alphaherpesvirus 2 [1]): 0.77 µg/mL (≈ 2.72 µM) | Survivors (Human alphaherpesvirus 2 [18]): 4 | Survivors (Human alphaherpesvirus 2 [19]): 0 | Survivors (Human alphaherpesvirus 2 [20]): 4 | Survivors (Human alphaherpesvirus 1 [21]): 2 | Survivors (Human alphaherpesvirus 1 [22]): 4 | ID50 (Human alphaherpesvirus 1 [2]): 0.16 µg/mL (≈ 0.565 µM) | Survivors (Human alphaherpesvirus 1 [23]): 0 | Survivors (Human alphaherpesvirus 1 [24]): 2 | ED50 (Human alphaherpesvirus 1 [25]): 0.97 mg/kg | IC50 (Vero): > 300 µg/mL

Nc1nc(O)c2ncn(C3CC(O)C(CO)C3F)c2n1 (single isomer, unassigned; (-))
ID50 (Human alphaherpesvirus 2 [1]): 155 µg/mL (≈ 547 µM) | ID50 (Human alphaherpesvirus 1 [2]): 15 µg/mL (≈ 53 µM)

Nc1nc2c(ncn2COCCO)c(=O)[nH]1 [ACYCLOVIR]
Survivors (Human alphaherpesvirus 2 [26]): 1 | Survivors (Human alphaherpesvirus 2 [27]): 0 | ED50 (Human alphaherpesvirus 2 [28]): 58 mg/kg | IC50 (Human alphaherpesvirus 2 [1]): 0.6 µg/mL (≈ 2.66 µM) | Survivors (Human alphaherpesvirus 1 [29]): 2 | Survivors (Human alphaherpesvirus 1 [30]): 0 | IC50 (Human alphaherpesvirus 1 [2]): 0.2 µg/mL (≈ 0.888 µM) | Survivors (Human alphaherpesvirus 1 [31]): 3 | Survivors (Human alphaherpesvirus 1 [32]): 8 | Survivors (Human alphaherpesvirus 1 [33]): 1 | ED50 (Human alphaherpesvirus 1 [34]): ~50 mg/kg | ED50 (Human alphaherpesvirus 1 [34]; Human alphaherpesvirus 1, read-out: ED50): 58 mg/kg | Survivors (Human alphaherpesvirus 1 [35]): 0 | IC50 (Vero): > 300 µg/mL | Survivors (Human alphaherpesvirus 2 [36]): 2 | Survivors (Human alphaherpesvirus 2 [37]): 3 | Survivors (Human alphaherpesvirus 2 [38]): 2 | Survivors (Human alphaherpesvirus 2 [39]): 7

Nc1nc(O)c2ncn([C@@H]3O[C@H](CO)[C@@H](O)[C@@H]3F)c2n1 [F-ARAG]
IC50 (Human alphaherpesvirus 2 [1]): 19 µg/mL (≈ 66.6 µM) | IC50 (Human alphaherpesvirus 1 [2]): 5 µg/mL (≈ 17.5 µM) | IC50 (Vero): > 100 µg/mL
